These results are taken from ChEMBL document CHEMBL4706728, “Discovery of a Highly Selective and Potent TRPC3 Inhibitor with High Metabolic Stability and Low Toxicity” (ACS Med Chem Lett, 2021).

In data set [1] the target is T1, Short transient receptor potential channel 3 (Homo sapiens) (UniProt Q13507).
T1 sequence (whole entry): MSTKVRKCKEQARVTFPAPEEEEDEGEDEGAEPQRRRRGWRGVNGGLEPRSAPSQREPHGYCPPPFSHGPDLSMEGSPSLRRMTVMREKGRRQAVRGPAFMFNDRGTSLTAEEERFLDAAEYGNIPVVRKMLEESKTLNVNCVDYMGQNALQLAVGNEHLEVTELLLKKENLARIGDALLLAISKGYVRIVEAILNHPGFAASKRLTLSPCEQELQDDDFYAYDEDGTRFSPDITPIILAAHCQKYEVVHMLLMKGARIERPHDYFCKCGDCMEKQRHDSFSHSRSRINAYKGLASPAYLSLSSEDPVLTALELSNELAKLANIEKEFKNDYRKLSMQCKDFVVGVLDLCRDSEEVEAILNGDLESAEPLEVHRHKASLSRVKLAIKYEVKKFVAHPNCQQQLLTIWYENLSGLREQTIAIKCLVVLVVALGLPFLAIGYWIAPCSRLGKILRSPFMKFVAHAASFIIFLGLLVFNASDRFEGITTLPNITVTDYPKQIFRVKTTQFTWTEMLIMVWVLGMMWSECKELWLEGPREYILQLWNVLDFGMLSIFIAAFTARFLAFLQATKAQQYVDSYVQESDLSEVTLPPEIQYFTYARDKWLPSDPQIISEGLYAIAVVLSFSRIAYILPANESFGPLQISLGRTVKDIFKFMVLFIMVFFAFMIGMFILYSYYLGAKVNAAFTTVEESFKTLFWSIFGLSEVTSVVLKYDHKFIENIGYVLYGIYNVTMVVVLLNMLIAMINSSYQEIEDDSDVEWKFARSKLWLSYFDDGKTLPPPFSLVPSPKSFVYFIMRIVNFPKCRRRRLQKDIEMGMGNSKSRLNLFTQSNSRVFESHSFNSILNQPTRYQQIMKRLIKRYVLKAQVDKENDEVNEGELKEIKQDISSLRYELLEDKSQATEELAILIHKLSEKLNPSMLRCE
Kind of data set: Inhibition of human TRPC3 expressed in HEK293 cells assessed as inhibition of GSK170-induced current at 10 uM in absence of extracellular calcium by whole cell patch-clamp method relative to control. In kind it is cell-based. The method in brief:
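Human TRPC3 transiently expressed in HEK293 cells; whole-cell patch clamp with Ca2+-free solutions. Channel activated by GSK1702934A, then test compound at 10 μM perfused with the agonist. Inhibition expressed as percentage of the agonist-evoked current; mean ± SD, n cells per compound.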
Background: Patch clamp records ionic current or voltage across a cell membrane.

Data set [2] in a line: Toxicity in NSG/ICR mouse assessed as mortality at 200 mg/kg, ip administered once daily for 5 days measured within 48 hrs. In kind it is organism-based. To be noted: in vivo, dose 200 mg/kg/day. The method in brief: (§1)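 Mice (n = 5 per group) dosed at 200 mg/kg by intraperitoneal injection once daily for 5 consecutive days. Survival monitored. Body weight expressed as mean percent change ± SD relative to weight at the start of treatment (day 0), with 15% weight loss as the reference line.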

Data set [3] in a line: Toxicity in NSG/ICR mouse assessed as body weight loss at 200 mg/kg, ip administered once daily for 5 days. The format is organism-based. To be noted: in vivo, 120 h, dose 200 mg/kg/day, time 5 day. The method in brief:
as §1

For data set [4], the target named is T1, Short transient receptor potential channel 3 (Homo sapiens). Kind of data set: Inhibition of human TRPC3 expressed in HEK293 cells assessed as inhibition of OAG-induced current at 0.001 to 10 uM by whole cell patch-clamp method. The settings on record: dose 0.001-10 µM. The format is cell-based. Put shortly: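 Whole-cell recordings of hTRPC3 expressed in HEK293 cells, channel activated by 1-oleoyl-2-acetyl-sn-glycerol (membrane-permeable diacylglycerol analogue) instead of GSK1702934A. Inhibitor at a range of concentrations co-perfused with agonist to build a dose–response profile.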

Data set [5] concerns the target T2, Short transient receptor potential channel 3 (Homo sapiens, UniProt Q13507).
T2 sequence (Q13507 whole entry): T1 sequence (whole entry)
Kind of data set: Inhibition of human TRPC3 expressed in HEK293 cells assessed as inhibition of GSK170-induced current in presence of 2 mM extracellular calcium by whole cell patch-clamp method. The format is cell-based. Put shortly:
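hTRPC3 in HEK293 cells, whole-cell patch clamp with 2 mM extracellular Ca2+. Currents elicited by 1 μM GSK1702934A and challenged with a range of inhibitor concentrations by perfusion. Each concentration tested on separate cells and normalized to the cell's maximum amplitude. Dose–response curve built from the data; mean ± SD.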

Data set [6] addresses T2, Short transient receptor potential channel 3. Kind of data set: Inhibition of human TRPC3 expressed in HEK293 cells assessed as inhibition of GSK170-induced current in absence of extracellular calcium by whole cell patch-clamp method. The format is cell-based. The method in brief:
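Whole-cell patch clamp of hTRPC3 in transfected HEK293 cells, Ca2+-free solutions, currents activated by 1 μM GSK1702934A. Inhibitor at a range of concentrations perfused with agonist. Each concentration tested on independent cells and normalized to that cell's maximum current to avoid tachyphylaxis. Dose–response fitted for IC50; mean ± SD.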

The target in data set [7] is T3, Short transient receptor potential channel 3 (Mus musculus, UniProt Q9QZC1).
T3 sequence (Q9QZC1 whole entry): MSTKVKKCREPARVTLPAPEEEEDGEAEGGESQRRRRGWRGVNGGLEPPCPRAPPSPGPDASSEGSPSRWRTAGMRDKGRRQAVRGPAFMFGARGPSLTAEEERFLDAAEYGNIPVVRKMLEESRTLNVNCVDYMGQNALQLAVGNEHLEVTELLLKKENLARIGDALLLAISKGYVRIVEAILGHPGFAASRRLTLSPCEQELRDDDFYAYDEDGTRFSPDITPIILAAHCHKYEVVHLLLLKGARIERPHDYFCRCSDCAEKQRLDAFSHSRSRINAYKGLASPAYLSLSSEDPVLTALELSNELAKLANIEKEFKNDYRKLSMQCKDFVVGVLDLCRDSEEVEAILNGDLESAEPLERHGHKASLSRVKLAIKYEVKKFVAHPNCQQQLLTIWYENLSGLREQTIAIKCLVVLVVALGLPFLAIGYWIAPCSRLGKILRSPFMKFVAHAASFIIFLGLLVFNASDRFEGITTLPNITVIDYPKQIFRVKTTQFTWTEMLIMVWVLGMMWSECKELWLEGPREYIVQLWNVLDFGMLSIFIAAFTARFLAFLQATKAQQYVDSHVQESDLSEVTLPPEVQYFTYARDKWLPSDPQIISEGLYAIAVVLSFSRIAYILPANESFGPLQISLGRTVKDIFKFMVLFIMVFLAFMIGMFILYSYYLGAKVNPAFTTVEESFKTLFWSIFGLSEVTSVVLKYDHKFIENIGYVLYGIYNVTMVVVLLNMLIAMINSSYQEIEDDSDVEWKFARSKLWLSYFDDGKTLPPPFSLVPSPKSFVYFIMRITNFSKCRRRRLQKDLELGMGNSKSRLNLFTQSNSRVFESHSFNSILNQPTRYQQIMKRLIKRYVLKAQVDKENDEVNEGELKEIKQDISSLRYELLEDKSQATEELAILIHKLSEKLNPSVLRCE
Kind of data set: Inhibition of mouse TRPC3 expressed in HEK293 cells assessed as inhibition of Ca2+ influx by whole cell patch-clamp method. The format is cell-based.

A further data set has as its target ORAI1/STIM1 (Homo sapiens, UniProt Q96D31+Q13586). Briefly: Inhibition of STIM/Orai1 (unknown origin) expressed in HEK293 cells assessed as reduction in thapsigargin-induced Ca2+ influx at 10 uM in presence of Ca2+ by whole cell patch clamp method. In kind it is cell-based. The settings on record: hek293, 10 µM.
Data set [8] in a line: Metabolic stability in mouse liver microsomes assessed as half life at […] measured up to 240 mins in presence of NADPH regeneration system by LC-MS analysis. The format is ADME, Microsome. In general terms: Microsomes from liver hold many membrane-bound enzymes, among them those of drug oxidation.
For another data set, the system named is Hippocampal neurone. Briefly: Neuroprotective activity in Sprague-Dawley rat primary hippocampal neurons assessed as reduction in Abeta-induced dendrites damage at 0.25 to 1 uM incubated for 16 hrs by MAP2 staining based assay. The format is functional, tissue-based. To be noted: dose 0.25-1 µM. The method in brief:
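Primary hippocampal neurons from E17 rat embryos, used at 14 DIV. Treated for 16 h with naturally secreted Aβ-containing 7PA2 conditioned medium (CHO medium as control), alone or with test compound at several concentrations. Neurons then immunostained for MAP2 with DAPI, and dendritic length quantified.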

Data set [9] can be described thus: Metabolic stability in rat liver microsomes assessed as half life at […] measured up to 240 mins in presence of NADPH regeneration system by LC-MS analysis. The format is ADME, Microsome.
Data set [10] in a line: Toxicity in NSG/ICR mouse assessed as survival at 200 mg/kg, ip administered once daily for 5 days. In kind it is organism-based. The settings on record: NSG/ICR, in vivo, dose 200 mg/kg/day, time 5 day. Put shortly:
as §1

The nature of data set [11]: Metabolic stability in human liver microsomes assessed as half life at […] measured up to 240 mins in presence of NADPH regeneration system by LC-MS analysis. The format is ADME, Microsome.

Molecules are shown by their SMILES. pIC50: −log10 of the molar value. Calls of active or inactive are those of the source.

ORAI1/STIM1, sequence (Q96D31 whole entry): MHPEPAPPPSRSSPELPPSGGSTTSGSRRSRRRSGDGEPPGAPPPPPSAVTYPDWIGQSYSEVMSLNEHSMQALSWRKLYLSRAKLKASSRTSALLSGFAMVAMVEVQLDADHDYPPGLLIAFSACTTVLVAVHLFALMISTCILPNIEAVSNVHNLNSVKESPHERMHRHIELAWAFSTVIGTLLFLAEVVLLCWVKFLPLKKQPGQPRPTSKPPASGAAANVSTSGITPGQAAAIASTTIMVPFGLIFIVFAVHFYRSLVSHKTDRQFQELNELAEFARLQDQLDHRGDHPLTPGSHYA
ORAI1/STIM1, sequence (Q13586 whole entry): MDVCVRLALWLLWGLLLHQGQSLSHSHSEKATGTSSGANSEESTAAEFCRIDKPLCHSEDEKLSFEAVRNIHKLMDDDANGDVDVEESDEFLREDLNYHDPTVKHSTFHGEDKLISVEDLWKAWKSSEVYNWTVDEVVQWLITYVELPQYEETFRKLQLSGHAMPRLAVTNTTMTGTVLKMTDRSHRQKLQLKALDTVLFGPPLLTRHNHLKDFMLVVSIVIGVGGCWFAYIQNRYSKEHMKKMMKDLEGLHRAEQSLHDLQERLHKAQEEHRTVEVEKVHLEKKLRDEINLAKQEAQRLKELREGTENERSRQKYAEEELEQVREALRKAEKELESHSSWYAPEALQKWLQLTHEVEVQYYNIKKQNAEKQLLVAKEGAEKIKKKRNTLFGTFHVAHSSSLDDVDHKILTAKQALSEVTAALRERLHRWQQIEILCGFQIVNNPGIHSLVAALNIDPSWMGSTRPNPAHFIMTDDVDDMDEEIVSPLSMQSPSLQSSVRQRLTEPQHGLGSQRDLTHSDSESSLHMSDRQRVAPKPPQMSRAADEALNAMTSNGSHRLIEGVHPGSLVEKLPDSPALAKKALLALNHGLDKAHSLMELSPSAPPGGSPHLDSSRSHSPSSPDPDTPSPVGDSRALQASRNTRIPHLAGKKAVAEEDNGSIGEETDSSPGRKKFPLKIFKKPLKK

As usually defined, the inhibition is the change of the read-out against control, counted positive when it falls. As for `CCNC(=O)c1cnn(-c2ccc(-n3ccc(Cl)c(F)c3=O)cc2)c1C(F)(F)F`, the inhibition result in data set [1] is “inactive”.

Consider `CCOC(=O)c1cnn(-c2ccc(-n3cc(Cl)ccc3=O)cc2)c1C(F)(F)F`, for which the inhibition entry in data set [1] was “inactive”.

`CCNC(=O)c1cnn(-c2ccc(-n3ccc(Cl)cc3=O)cc2)c1C(F)(F)F`: in data set [1], the inhibition came out at 84%.

As to `CCOC(=O)c1cnn(-c2ccc(-n3ccccc3=O)cc2)c1C(F)(F)F`, in [1], the inhibition result is “inactive”.

What is called mortality is the percentage killed. Consider `CCNC(=O)c1cnn(-c2ccc(NC(=O)C(Cl)=C(Cl)Cl)cc2)c1C(F)(F)F`, for which the mortality at 48 h in data set [2] came to 100%.

In the case of `CCNS(=O)(=O)c1cnn(-c2ccc(-n3ccc(Cl)c(Cl)c3=O)cc2)c1C(F)(F)F`, in data set [1], the inhibition entry was “inactive”.

In general, pIC50 refers to the IC50 on a negative log10 scale, so that one unit is a factor of ten. As a reminder, the half-life is the time needed for the level to fall by half in the phase considered. Regarding `CCOC(=O)c1cnn(-c2ccc(NC(=O)C(Cl)=C(Cl)Cl)cc2)c1C(F)(F)F`, in data set [3], the Activity was determined as 15%. In [4], the inhibition result is “Active”. Moreover, the results for the pIC50 in data set [5], in [6] and in data set [7] were 6.33, 6.28 and 6.15, respectively. The inhibition in [1] was found to be 91%. In addition, the “inhibition (INH)” value at ORAI1/STIM1 was “Active”. The half-life in data set [8], in data set [9] and in [11] was less than 15 min each time. In addition, in the data set with Hippocampal neurone, the outcome was Active. In addition, in data set [10], the survival at 120 h amounted to 80%.

Take `CCOC(=O)c1cnn(-c2ccc(-n3ccc(Cl)cc3=O)cc2)c1C(F)(F)F`: the inhibition in [1] was determined as 71%.

As for `CCOC(=O)c1cnn(-c2ccc(-n3cc(Cl)cc(Cl)c3=O)cc2)c1C(F)(F)F`, the inhibition entry in data set [1] was “inactive”.
